In experiment [1] the target is T1, Adenosine receptor A2a (Homo sapiens, UniProt P29274). The experiment can be described thus: Displacement of [3H]-ZM 241,385 from human A2A adenosine receptor expressed in CHO cell membranes after 60 mins by scintillation counting method. The essentials:
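hA2A CHO membranes (50 µg protein/100 µl), 1 nM [3H]-ZM 241385, graded test concentrations, 60 min at 4°C in 50 mM Tris-HCl pH 7.4 with 10 mM MgCl2. Nonspecific: 1 µM ZM 241385.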
In general terms: In a radioligand displacement assay an active substance lowers the binding of a labelled ligand.

Experiment [2] deals with T1, Adenosine receptor A2a. Nature of the experiment: Displacement of [3H]-ZM 241,385 from human A2A adenosine receptor expressed in CHO cell membranes at 10 uM after 60 mins by scintillation counting method relative to control. The essentials: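 Using 1 nM [3H]-ZM 241385 on hA2A CHO membranes, 60 min, 4°C, 50 mM Tris-HCl pH 7.4, 10 mM MgCl2; 1 µM ZM 241385 for nonspecific binding; filtered and counted. Percent inhibition measured at 10 µM compound.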

Experiment [3] deals with T2, Adenosine receptor A1 (Homo sapiens, UniProt P30542).
T2 sequence (P30542 whole entry): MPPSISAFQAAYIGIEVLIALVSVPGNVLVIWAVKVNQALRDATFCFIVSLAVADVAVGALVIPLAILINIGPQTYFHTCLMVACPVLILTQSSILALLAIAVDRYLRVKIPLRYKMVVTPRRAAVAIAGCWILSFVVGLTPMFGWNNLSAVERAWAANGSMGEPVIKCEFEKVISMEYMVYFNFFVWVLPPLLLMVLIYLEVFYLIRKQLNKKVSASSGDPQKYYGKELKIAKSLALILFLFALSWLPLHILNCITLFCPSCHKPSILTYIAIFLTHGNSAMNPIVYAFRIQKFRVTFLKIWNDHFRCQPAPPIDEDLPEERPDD
Nature of the experiment: Displacement of [3H]-DPCPX from human A1 adenosine receptor expressed in CHO cell membranes after 90 mins by scintillation counting method. An outline of the steps: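 Membranes from CHO cells expressing hA1 (50 µg protein/100 µl) incubated with 1 nM [3H]-DPCPX and varying test concentrations, 25°C, 90 min, 50 mM Tris-HCl pH 7.4. Nonspecific binding with 1 µM DPCPX. Filtration over glass fiber filters, scintillation counting.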

The target in experiment [4] is T3, Adenosine receptor A2b (Homo sapiens, UniProt P29275).
T3 sequence (P29275 whole entry): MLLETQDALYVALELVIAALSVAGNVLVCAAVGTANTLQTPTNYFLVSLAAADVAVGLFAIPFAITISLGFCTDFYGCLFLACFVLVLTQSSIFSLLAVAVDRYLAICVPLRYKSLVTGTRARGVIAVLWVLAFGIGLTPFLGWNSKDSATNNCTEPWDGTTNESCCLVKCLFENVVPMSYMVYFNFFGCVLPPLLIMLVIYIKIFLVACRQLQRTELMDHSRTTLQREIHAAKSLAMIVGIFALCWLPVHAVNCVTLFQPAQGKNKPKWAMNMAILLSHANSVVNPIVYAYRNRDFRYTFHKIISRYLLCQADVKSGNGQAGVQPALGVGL
Nature of the experiment: Antagonist activity at human A2B adenosine receptor assessed as inhibition of NECA-stimulated cAMP level after 30 mins by Alphascreen assay. The experiment is classed as functional. An outline of the steps: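 Cells with compounds and anti-cAMP acceptor beads 30 min, then streptavidin donor beads plus biotinylated cAMP 1 h; AlphaScreen read. IC50 by sigmoid nonlinear regression.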
Background: Cyclic AMP is a second messenger, typically raised through Gs and lowered through Gi signalling.

Experiment [5] deals with T4, Adenosine receptor A3 (Homo sapiens, UniProt P0DMS8).
T4 sequence (P0DMS8 whole entry): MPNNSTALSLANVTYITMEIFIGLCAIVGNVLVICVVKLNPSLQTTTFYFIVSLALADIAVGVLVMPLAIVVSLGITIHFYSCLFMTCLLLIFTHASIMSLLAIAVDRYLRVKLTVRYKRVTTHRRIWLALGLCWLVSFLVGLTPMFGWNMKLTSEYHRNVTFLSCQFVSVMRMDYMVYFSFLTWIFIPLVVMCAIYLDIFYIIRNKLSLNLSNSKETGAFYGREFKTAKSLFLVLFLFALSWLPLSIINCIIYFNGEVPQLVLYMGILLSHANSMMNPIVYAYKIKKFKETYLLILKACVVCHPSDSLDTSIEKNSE
Nature of the experiment: Displacement of [125I]-ABMECA from human A3 adenosine receptor expressed in CHO cell membranes after 120 mins by scintillation counting method.

Experiment [6] deals with T1, Adenosine receptor A2a. The experiment can be described thus: Inverse agonist activity at human A2A adenosine receptor expressed in CHO cells assessed as inhibition of basal cAMP level after 30 mins by Alphascreen assay. The experiment is classed as functional, cell-based. The essentials:
(§1)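 hA2A CHO cells exposed to varied compound concentrations without agonist, measuring decrease of basal cAMP; AlphaScreen detection (30 min acceptor beads, then 1 h donor beads with biotinylated cAMP). IC50 from sigmoid nonlinear fit, Emax efficacy; mean ± SEM.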

For experiment [7], the target named is T1, Adenosine receptor A2a. Nature of the experiment: Antagonist activity at human A2A adenosine receptor expressed in CHO cells assessed as inhibition of CGS21680-stimulated cAMP level after 30 mins by Alphascreen assay. The experiment is classed as functional, cell-based. An outline of the steps:
(§2)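 Same hA2A CHO cAMP experiment run in presence of CGS 21680 (10 nM); compounds at varied concentrations, AlphaScreen cAMP detection (30 min, then 1 h). IC50 via sigmoid nonlinear regression, Emax efficacy; four experiments in triplicate, mean ± SEM.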

The target in experiment [8] is T5, Adenosine receptor A2b (Homo sapiens) (UniProt P29275).
T5 sequence (whole entry): T3 sequence (P29275 whole entry)
Nature of the experiment: Antagonist activity at human A2B adenosine receptor assessed as inhibition of NECA-stimulated cAMP level at 10 uM after 30 mins by Alphascreen assay relative to control. The experiment is classed as functional.

Experiment [9] deals with T6, Adenosine receptor A1 (Homo sapiens) (UniProt P30542).
T6 sequence (whole entry): T2 sequence (P30542 whole entry)
Nature of the experiment: Modulation of human A1 adenosine receptor expressed in CHO cells assessed as forskolin-stimulated cAMP level after 30 mins by Alphascreen assay relative to control. The experiment is classed as functional, cell-based. An outline of the steps: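 In hA1 CHO cells, compounds incubated with Forskolin (5 µM) without agonist; cAMP quantified by AlphaScreen (30 min acceptor-bead step, then 1 h donor beads and biotinylated cAMP). Expressed as % of Forskolin-stimulated cAMP (100%); mean ± SEM.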

Experiment [10] has as its target T2, Adenosine receptor A1. The experiment can be described thus: Antagonist activity at human A1 adenosine receptor expressed in CHO cells assessed as inhibition of CCPA-induced reduction of forskolin-stimulated cAMP level after 30 mins by Alphascreen assay. The experiment is classed as functional, cell-based. The essentials:
(§3)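 hA1 CHO cells given Forskolin (5 µM) and 1 nM CCPA with varied compound concentrations; AlphaScreen cAMP detection (30 min with acceptor beads, then donor beads/biotinylated cAMP 1 h). IC50 by sigmoid nonlinear regression; Emax as efficacy in reversing CCPA inhibition; mean ± SEM.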

Experiment [11] deals with T6, Adenosine receptor A1 (Homo sapiens). The experiment can be described thus: Antagonist activity at human A1 adenosine receptor expressed in CHO cells assessed as inhibition of CCPA-induced reduction of forskolin-stimulated cAMP level after 30 mins by Alphascreen assay relative to control. The experiment is classed as functional, cell-based. An outline of the steps: as §3

The target of experiment [12] is T1, Adenosine receptor A2a. The experiment can be described thus: Inverse agonist activity at human A2A adenosine receptor expressed in CHO cells assessed as inhibition of basal cAMP level after 30 mins by Alphascreen assay relative to control. The experiment is classed as functional, cell-based. An outline of the steps: as §1
For experiment [13], the target named is T1, Adenosine receptor A2a. Nature of the experiment: Antagonist activity at human A2A adenosine receptor expressed in CHO cells assessed as inhibition of CGS21680-stimulated cAMP level after 30 mins by Alphascreen assay relative to control. The experiment is classed as functional, cell-based. An outline of the steps: as §2

Each structure is given as a SMILES string.

T1 sequence (P29274 whole entry): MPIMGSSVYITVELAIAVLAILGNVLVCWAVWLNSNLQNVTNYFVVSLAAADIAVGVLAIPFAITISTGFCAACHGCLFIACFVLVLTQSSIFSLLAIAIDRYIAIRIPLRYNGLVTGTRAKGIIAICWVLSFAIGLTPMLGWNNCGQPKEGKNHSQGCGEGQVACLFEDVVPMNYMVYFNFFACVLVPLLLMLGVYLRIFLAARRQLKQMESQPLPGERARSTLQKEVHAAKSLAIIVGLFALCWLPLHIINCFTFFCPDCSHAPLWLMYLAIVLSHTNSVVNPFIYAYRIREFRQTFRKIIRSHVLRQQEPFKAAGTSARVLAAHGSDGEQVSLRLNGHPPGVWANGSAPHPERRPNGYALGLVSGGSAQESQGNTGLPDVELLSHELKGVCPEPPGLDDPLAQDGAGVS

Broadly, the Ki is a dissociation constant, usually derived from enzyme kinetics or from competition with a known ligand. Lower therefore signals a stronger hold on the target. Broadly, the inhibition is how much of the control response was suppressed. In turn, `Nc1nc(Nc2ccccc2)nc2sc(-c3ccccc3)nc12` gave an inhibition constant (Ki) in experiment [1] greater than 10 µM. Further, the inhibition in experiment [2] is 1%.

Consider `COc1cccc(CNc2nc(N)c3nc(C)sc3n2)c1`, for which, in [1], the Ki is 0.212 µM.

Broadly, the IC50 is the concentration needed to halve the response being measured. For the molecule `Nc1nc(NCCc2ccc(O)cc2)nc2sc(-c3ccccc3)nc12`, the Ki in experiment [3] amounted to 0.242 µM; in experiment [1] it was 0.096 µM; in [5] it was 1.61 µM. In [4], the IC50 came to 7.52 µM.

In the case of `COc1ccccc1CNc1nc(N)c2nc(C)sc2n1`, the affinity in [1] corresponds to a Ki of 0.135 µM.

On to `COc1ccccc1CNc1nc(N)c2nc(-c3ccccc3)sc2n1`, for which affinity in [1] was put at a Ki of 0.00472 µM. For the same molecule, the figures for the IC50 in experiment [6] and in experiment [7] were 0.00534 µM and 0.00763 µM, respectively.

Turning to `Cc1nc2c(N)nc(Nc3ccccc3)nc2s1`, affinity in experiment [1] was put at a Ki of 0.608 µM.

Molecule `Cc1nc2c(N)nc(NCc3cccs3)nc2s1` gave a Ki in experiment [1] of 0.313 µM.

Regarding `COc1ccc(CCNc2nc(N)c3nc(-c4ccccc4)sc3n2)cc1`, the Ki in [3] is 0.485 µM; in experiment [1], 0.403 µM; in [5], 3.53 µM. For the same molecule, the IC50 in [4] was greater than 10 µM. In addition, the inhibition in experiment [8] came to 33%.

In [1], `Cc1nc2c(N)nc(NCc3ccccc3)nc2s1` returned a Ki of 0.532 µM.

Broadly, the Emax is the maximal effect, on the per cent scale that the assay sets. `Cc1nc2c(N)nc(NCCc3cccs3)nc2s1`: the Ki in experiment [3] worked out at 0.092 µM; in experiment [1] it was 0.061 µM; in experiment [5], 1.52 µM. Further, the IC50 was 0.134 µM in experiment [4], 0.107 µM in experiment [10], 0.083 µM in [6] and 0.102 µM in experiment [7]. In experiment [9], the Activity was 100%. Moreover, the results for the Emax in experiment [11], in experiment [12] and in experiment [13] were 98%, 58% and 124%, respectively.

`Nc1nc(NCc2ccccc2)nc2sc(-c3ccccc3)nc12` registered a Ki in experiment [1] of 0.116 µM.

In the case of `Cc1nc2c(N)nc(NCCc3ccccc3)nc2s1`, the Ki in experiment [3] is 0.14 µM; in [1] it was 0.078 µM; in [5], 0.548 µM. The IC50 in experiment [4] is 1.1 µM.

In experiment [1], `COc1cccc(CNc2nc(N)c3nc(-c4cnccn4)sc3n2)c1` showed a Ki of 0.973 µM.

As for `Nc1nc(NCc2cccs2)nc2sc(-c3ccccc3)nc12`, affinity in experiment [1] was put at a Ki of 0.028 µM. Further, the IC50 in experiment [6] was determined as 0.036 µM; in experiment [7], 0.043 µM. The Emax in experiment [12] stood at 64%; in experiment [13], 131%.

Regarding `COc1cccc(CNc2nc(N)c3nc(-c4ccccc4)sc3n2)c1`, the Ki in [1] was 0.042 µM. Also, the values for the IC50 in experiment [6] and in experiment [7] were 0.048 µM and 0.066 µM, respectively. Besides, the Emax was found to be 52% in experiment [12] and 128% in [13].

In turn, `Nc1nc(NCc2cccs2)nc2sc(-c3cnccn3)nc12` came in with a Ki in [1] of 0.219 µM. In other words, the sub-micromolar range.

For `Nc1nc(NCCc2ccccc2)nc2sc(-c3ccccc3)nc12`, the inhibitory constant (Ki) amounted to 0.121 µM in experiment [3], 0.406 µM in experiment [1] and 2.27 µM in experiment [5]. In [4], the IC50 was found to be 4.38 µM.

In experiment [1], `COc1ccccc1CNc1nc(N)c2nc(-c3cnccn3)sc2n1` registered a Ki of 0.079 µM.

These data come from ChEMBL document CHEMBL4118252, “Identification of novel thiazolo[5,4-d]pyrimidine derivatives as human A1 and A2A adenosine receptor antagonists/inverse agonists” (Bioorg Med Chem, 2018).
